Screens: PubChem BioAssay, several laboratories
Many of the other results were omitted from the sample, so hits are more common in it than they were.
Biofilm kill mix – clotrimazole potentiators killing C. albicans biofilm, primary screen, 4-compound mixtures | C. albicans biofilm persisters + clotrimazole, fluorescence viability; primary screen in compound mixtures of four per well | inhibition, % at 7.6 µM | 120,000 tested, 0.02% active;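 active = inhibition above 30.3% in the primary screen of four-compound pools, then above 30% when the compound was retested; inconclusive = passed the primary limit but could not be retested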;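 also: compounds exposed to preformed 24 h biofilms for 48 h; 0% = untreated biofilm control and 100% = clotrimazole plus chlorhexidine kill blank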
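System: C. albicans CAF4-2 wild-type biofilms; Medium: RPMI/MOPS medium, pH 7.0; Reagent: Clotrimazole, 50 µg/mL; Times: biofilm formation 24 h, compound exposure 48 h, 37 °C; Detection: 2-h Alamar Blue fluorescence, 535/590 nm excitation/emission; Evaluation: percent inhibition of biofilm viability.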
ROMK mod – ROMK potassium channel modulators, primary screen, cell-based, thallium flux, MLSMR library; B-score at 10 µM; AID 1918, 2009; Tet-inducible ROMK, thallium flux fluorescence; actives lie on both sides; 130,000 tested, 2% active;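 active = signal ratio slope over the read window, or its plate-corrected B-score, at least 3 SD from the plate mean, either direction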;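 also: B-score of the F/F0 ratio slope over 7 to 12 s after thallium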
Target sequence (P48048 whole entry, looked up): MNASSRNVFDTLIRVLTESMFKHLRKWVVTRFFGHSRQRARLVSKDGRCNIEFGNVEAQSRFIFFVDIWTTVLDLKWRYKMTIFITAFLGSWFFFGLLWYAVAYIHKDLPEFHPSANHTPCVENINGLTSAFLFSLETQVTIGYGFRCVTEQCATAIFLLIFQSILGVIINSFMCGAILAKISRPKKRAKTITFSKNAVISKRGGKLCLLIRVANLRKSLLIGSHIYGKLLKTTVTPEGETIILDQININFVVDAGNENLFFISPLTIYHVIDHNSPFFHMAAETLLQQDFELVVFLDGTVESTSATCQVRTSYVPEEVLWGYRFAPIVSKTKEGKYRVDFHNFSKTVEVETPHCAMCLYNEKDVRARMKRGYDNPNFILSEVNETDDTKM
ROMK hit retest – ROMK channel modulator hit retest, confirmation, cell-based, thallium flux, duplicate, resupplied hits; AID 1917, 2009; shares compounds with ROMK mod; fluorescence ratio; stronger effect = lower value; 3,000 tested, 54% active; normalized thallium flux (F/F0 slope) at 10 µM;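 active = Flux at 10 µM at least 3 SD below or above vehicle control mean in one or both replicates; inconclusive = no clear call, values can overlap the other calls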
Starred values were filed as active, the others as inactive; ? = inconclusive; nt = no result given.

SMILES | Biofilm kill mix | ROMK mod | ROMK hit retest
Nc1cccc(-c2nnc3n2CCCCC3)c1 | 24 | -0.28 | nt
CCC[N+](CC#Cc1ccccc1)(CCC)CC(=O)c1ccc(Cl)cc1 | 11 | -3* | 0.063*
CCCCCN1N=C(C)CC1=O | 9 | 2.7* | 0.079
O=C(NCc1ccccc1)c1ccc(=O)[nH]n1 | nt | 0.55 | 0.077
CN1CCN(NC(=O)CN2C(=O)/C(=C/c3ccccc3F)SC2=S)CC1 | 11 | nt | nt
NS(=O)(=O)c1ccc(N2CCCCCC2)c([N+](=O)[O-])c1 | 13 | -0.89 | nt
COc1cc(NC(=O)COC(=O)/C=C/c2ccc(Cl)cc2Cl)cc(OC)c1 | 12 | 0.17 | nt
Cc1cc(-c2nc(C)c(C(=O)NNS(=O)(=O)c3cccc(C(F)(F)F)c3)s2)no1 | 18 | nt | nt
CCOC(=O)c1cc(-c2ccccc2)n(CC(=O)Nc2ccc(OC)c(OC)c2)c1C | 11 | -0.62 | nt
CC(C)Sc1nc2c([nH]1)c(=N)ncn2Cc1ccccc1 | 3 | -4.4* | 0.057*
COc1cccc(-c2nc(C=O)cs2)c1 | 18 | 4.4* | 0.1*
O=C(O)CCCCCN1C(=O)/C(=C/c2ccncc2)SC1=S | -14 | -4.2* | 0.048*
CC1(C)NC(=O)N(CC(O)COc2ccc(-c3ccc(C#N)cc3)cc2)C1=O (stereo unspecified) | nt | 19* | 0.077
Cc1cccn2c(=O)c3cc(C#N)c(=NC(=O)c4ccncc4)n(CCCOC(C)C)c3nc12 | nt | -4.3* | 0.049*
CCCCOCCCNC(=O)N[C@H](C(=O)O)C(C)CC (stereo partly specified) | 15 | nt | nt
O=C(O)CC(CNS(=O)(=O)c1ccccc1)c1ccccc1 (stereo unspecified) | nt | nt | ?
O=c1c2cnn(-c3ccc(F)cc3)c2ncn1Cc1ccc(F)cc1 | 12 | 1.2 | nt
Cc1ccc(-c2csc3nc[nH]c(=O)c23)cc1 | 8 | 1.1 | nt
CCCCc1ccc(S(=O)(=O)NCCc2ccncc2)cc1 | nt | nt | 0.062*
NC(CCC(=O)O)C12CC3CC(CC(C3)C1)C2 (stereo unspecified) | 10 | 2.5* | ?
N#C/C(=C\c1ccc(Cl)cc1)c1nc(-c2ccco2)cs1 | 14 | 0.61 | nt
CCCCCCCCNC(=O)c1cccnc1SCC(=O)Nc1ccccc1OC | 12 | 0.081 | nt
C/C(=N\NC(=O)C1CC1(C)c1ccccc1)c1ccco1 (stereo unspecified) | 3 | -0.079 | nt
CC1CCCCC1NC(=O)CN1CCN(Cc2ccccc2Cl)C1=O (stereo unspecified) | 7 | -2 | nt
O=C(Nc1cccc(-c2cn3cccnc3n2)c1)c1ccc(Br)o1 | nt | nt | ?
SMILES | Biofilm kill mix | ROMK mod | ROMK hit retest
COc1cc(/C=C(\C#N)c2nc3ccc(C)cc3[nH]2)c([N+](=O)[O-])cc1OC | nt | -1.4 | nt
CCN(CC)S(=O)(=O)c1ccc(O)c(C(=O)OCC(=O)N2c3ccccc3CC2C)c1 (stereo unspecified) | 11 | nt | nt
C=CCNC(=O)/C(C#N)=C/c1ccc(OS(=O)(=O)c2ccc(C)cc2)c(OC)c1 | 12 | -4.6* | 0.042*
CC(NC(=O)CC12CC3CC(CC(C3)C1)C2)C(=O)O (stereo unspecified) | nt | 2.1* | 0.091
O=C(c1ccc(COc2ccccc2Cl)o1)N1N=C(C(F)F)CC1(O)C(F)F (stereo unspecified) | 11 | 0.57 | nt
COc1ccc(-c2nc(C)c(C(C)=O)n2O)cc1[N+](=O)[O-] | 8 | -0.25 | nt
Cc1nc2nc(-c3ccc(Cl)cc3)cn2nc1C | nt | -0.26 | nt
O=C(CCN1CCc2ccccc2C1)Nc1ccc2c(c1)OCO2 | nt | -0.9 | nt
Cn1c(=O)cc(SCC(=O)N2CCCC2)c2ccc(Cl)cc21 | nt | 0.42 | nt
O=C(c1cccs1)N(c1ccc(F)cc1)C1C=CS(=O)(=O)C1 (stereo unspecified) | 8 | 0.9 | nt
O=C(NCc1ccco1)c1ccc(=O)[nH]n1 | nt | -0.34 | nt
CN1C2C=C3C(C#N)=C(N)C(C#N)(C#N)[C@@H](c4cccs4)C3C1CC2 (stereo partly specified) | nt | -1.2 | nt
O=C(NCc1ccccc1)c1ccccc1-c1nc2ccccc2[nH]1 | 16 | -0.18 | nt
Cc1ccc(Cl)c2c1=NC(=O)C=2c1[nH]c(=S)[nH]c1O | 10 | -2.4* | 0.054*
C/C=C/C(=O)Nc1cccc(C2=NOC3(C2)C[C@@H](C(N)=O)N(C(=O)/C(C)=C/C)C3)c1 (stereo partly specified) | 9 | nt | nt
CC(C)n1cc(C(=O)c2ccccc2O)cc(C#N)c1=O | 13 | 1 | nt
CC(=O)Nc1ccc(NC(=O)C(C)OC(=O)/C=C/c2cn(-c3ccccc3)nc2-c2cccnc2)cc1 (stereo unspecified) | 18 | 0.76 | nt
O=C(CSc1nnc(-c2n[nH]c3ccccc23)n1-c1ccccc1)Nc1ccccc1Cl | 14 | 0.011 | nt
CC1CCCCC1NC(=O)Cn1cnc2ccccc2c1=O (stereo unspecified) | nt | 0 | nt
COc1ccc(-n2cc(CNCc3cccnc3)c(-c3cccc(F)c3)n2)cc1 | 22 | -3.2 | nt
O=C(Nc1ccccc1)N1CCN(Cc2ccc(Cl)cc2)CC1 | 10 | nt | nt
CC(C)CN(C(=O)CN1CCN(c2ccc(O)cc2)CC1)c1c(N)n(CC(C)C)c(=O)[nH]c1=O | 20 | 0.006 | nt
CSc1nc2ncc(-c3ccsc3)c(N)n2n1 | 9 | -0.91 | nt
FC(F)(F)c1cnc(COc2cc(Cl)cc(Cl)c2)c(Cl)c1 | 10 | nt | 0.079
N#CCC(=O)Nc1ccc(C(=O)OCC(=O)N(Cc2ccccc2)C2CCS(=O)(=O)C2)cc1 (stereo unspecified) | -8 | 0.42 | nt
SMILES | Biofilm kill mix | ROMK mod | ROMK hit retest
CCC1=Nc2cc(C(=O)NCC3CCCO3)ccc2Sc2ccc(Br)cc21 (stereo unspecified) | 20 | 1.4 | nt
OC1(c2ccc(Cl)c(Cl)c2)C[n+]2ccccc2N1Cc1ccccc1 (stereo unspecified) | 13 | -4* | 0.058*
Cc1ccc(SCCNC(=O)/C=C/c2ccc([N+](=O)[O-])cc2)cc1 | 19 | -0.51 | nt
CCc1c(C)nc2ncnn2c1N1CCC(C(=O)NCc2cccs2)CC1 | 12 | -0.01 | nt
COc1cc(CCCN2C(N)=NC[C@H]2Cc2ccc(O)cc2)cc(OC)c1OC | 14 | nt | nt
Cn1cc(/C=C2\SC(=S)N(N3CCOCC3)C2=O)c2ccccc21 | 23 | nt | nt
Clc1ccc2nc(SCc3nnc(-c4ccccc4)o3)[nH]c2c1 | nt | -3.4* | 0.055*
CC(=O)c1cc(-c2ccccc2)n(CC(=O)N2CCCCC2)c1C | nt | 3* | 0.075
Cc1c(Cl)cccc1NC(=O)CSc1nnc(C)n1-c1ccccc1 | nt | 0.05 | nt
O=C(CNCc1ccccn1)Nc1cc(S(=O)(=O)N2CCCCC2)ccc1Cl | 13 | -0.12 | nt
CC(=O)Nc1ccccc1C(=O)C(=O)Nc1cccc(C(=O)NC2CC2)c1 | 8 | 0.039 | nt
c1ccc(-c2oc3ncnc(NCCCn4ccnc4)c3c2-c2ccccc2)cc1 | nt | -2.7 | nt
COc1ccccc1C1OC2=C(Nc3ccc([N+](=O)[O-])cc3N2)C1=O (stereo unspecified) | 15 | nt | nt
CC(Cc1ccccc1)C(=O)Nc1ccccc1 (stereo unspecified) | 7 | -0.55 | nt
CCn1cc(S(=O)(=O)N2CCN(Cc3cccc(Cl)c3)CC2)cn1 | 5 | -0.26 | nt
CC(=O)NCc1ccc(C(=O)CCl)cc1 | 10 | -2* | 0.058*
Cc1cc(C)n(-c2nc(NCCN(C)C)c3c4c(sc3n2)CCCC4)n1 | 26 | nt | ?
CC(NC(=O)/C(C#N)=C/c1ccco1)c1ccccc1 (stereo unspecified) | 9 | nt | nt
Cc1ccc(C(=O)Nc2ccccc2C(=O)N2CCCC2)cc1[N+](=O)[O-] | -1 | nt | nt
